Experimental data: ChEMBL document CHEMBL1147601, “Synthesis, biodistribution and micro-PET imaging of radiolabeled antimitotic agent T138067 analogues” (Bioorg Med Chem Lett, 2004)

What was measured:
Mus musculus [1] = test: In vivo biodistribution of compound in blood of MCF-7 transfected with IL-1alpha implanted athymic mice at 30 min post iv injection; assay type: ADME, organism-based; conditions: 0.5 h
How it was run: (§1)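 Tumor-bearing athymic mice 8 weeks after xenograft implantation; tail-vein iv dose of 1–3 mCi [11C]-labeled tracer (subpharmacologic) in conscious restrained animals. Killed by decapitation under halothane at 30 min. Tissues excised and weighed, decay-corrected radioactivity gamma-counted, expressed as % injected dose/g. Tumor/blood and tumor/muscle ratios taken from these values. Mean ± SD, n=3 mice.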

[2] = In vivo biodistribution ratio in tumor to that of blood (T/B ratio) in MCF-7 transfected with IL-1alpha implanted athymic mice; assay type: ADME, organism-based; conditions: mouse; how it was run: as §1
Mus musculus [3] = test: In vivo biodistribution ratio in tumor to that of muscle (T/M ratio) in MCF-7 transfected with IL-1alpha implanted athymic mice; assay type: ADME, organism-based, Muscle tissue; how it was run: as §1
Mus musculus [4] = test: In vivo biodistribution of compound in kidneys of MDA-MB-435 implanted athymic mice at 30 min post iv injection; assay type: ADME, organism-based, Kidney; conditions: 0.5 h; how it was run: as §1
Mus musculus [5] = test: In vivo biodistribution of compound in liver of MCF-7 transfected with IL-1alpha implanted athymic mice at 30 min post iv injection; assay type: ADME, organism-based; conditions: 0.5 h; how it was run: as §1
Mus musculus [6] = test: In vivo biodistribution of compound in liver of MDA-MB-435 implanted athymic mice at 30 min post iv injection; assay type: ADME, organism-based; conditions: 0.5 h; how it was run: as §1
Mus musculus [7] = test: In vivo biodistribution of compound in lungs of MCF-7 transfected with IL-1alpha implanted athymic mice at 30 min post iv injection; assay type: ADME, organism-based, Lung; conditions: 0.5 h; how it was run: as §1
Mus musculus [8] = test: In vivo biodistribution of compound in blood of MDA-MB-435 implanted athymic mice at 30 min post iv injection; assay type: ADME, organism-based; conditions: 0.5 h; how it was run: as §1
Mus musculus [9] = test: In vivo biodistribution of compound in bone of MCF-7 transfected with IL-1alpha implanted athymic mice at 30 min post iv injection; assay type: ADME, organism-based, Bone element; conditions: 0.5 h; how it was run: as §1
Mus musculus [10] = test: In vivo biodistribution of compound in bone of MDA-MB-435 implanted athymic mice at 30 min post iv injection; assay type: ADME, organism-based, Bone element; conditions: 0.5 h; how it was run: as §1
Mus musculus [11] = test: In vivo biodistribution of compound in brain of MCF-7 transfected with IL-1alpha implanted athymic mice at 30 min post iv injection; assay type: ADME, organism-based; conditions: 0.5 h; how it was run: as §1
Mus musculus [12] = test: In vivo biodistribution of compound in brain of MDA-MB-435 implanted athymic mice at 30 min post iv injection; assay type: ADME, organism-based; conditions: 0.5 h; how it was run: as §1
Mus musculus [13] = test: In vivo biodistribution of compound in heart of MCF-7 transfected with IL-1alpha implanted athymic mice at 30 min post iv injection; assay type: ADME, organism-based; conditions: 0.5 h; how it was run: as §1
Mus musculus [14] = test: In vivo biodistribution of compound in heart of MDA-MB-435 implanted athymic mice at 30 min post iv injection; assay type: ADME, organism-based; conditions: 0.5 h; how it was run: as §1
Mus musculus [15] = test: In vivo biodistribution of compound in kidney of MCF-7 transfected with IL-1alpha implanted athymic mice at 30 min post iv injection; assay type: ADME, organism-based; conditions: 0.5 h; how it was run: as §1
Mus musculus [16] = test: In vivo biodistribution of compound in lungs of MDA-MB-435 implanted athymic mice at 30 min post iv injection; assay type: ADME, organism-based, Lung; conditions: 0.5 h; how it was run: as §1
Mus musculus [17] = test: In vivo biodistribution of compound in muscle of MCF-7 transfected with IL-1alpha implanted athymic mice at 30 min post iv injection; assay type: ADME, organism-based, Muscle tissue; conditions: 0.5 h; how it was run: as §1
Mus musculus [18] = test: In vivo biodistribution of compound in muscle of MDA-MB-435 implanted athymic mice at 30 min post iv injection; assay type: ADME, organism-based, Muscle tissue; conditions: 0.5 h; how it was run: as §1
Mus musculus [19] = test: In vivo biodistribution of compound in small intestine of MCF-7 transfected with IL-1alpha implanted athymic mice at 30 min post iv injection; assay type: ADME, organism-based; conditions: 0.5 h; how it was run: as §1
Mus musculus [20] = test: In vivo biodistribution of compound in spleen of MCF-7 transfected with IL-1alpha implanted athymic mice at 30 min post iv injection; assay type: ADME, organism-based; conditions: 0.5 h; how it was run: as §1
Mus musculus [21] = test: In vivo biodistribution of compound in spleen of MDA-MB-435 implanted athymic mice at 30 min post iv injection; assay type: ADME, organism-based; conditions: 0.5 h; how it was run: as §1
Mus musculus [22] = test: In vivo biodistribution of compound in tumor of MCF-7 transfected with IL-1alpha implanted athymic mice at 30 min post iv injection; assay type: ADME, organism-based; conditions: 0.5 h; how it was run: as §1
Mus musculus [23] = test: In vivo biodistribution of compound in tumor of MDA-MB-435 implanted athymic mice at 30 min post iv injection; assay type: ADME, organism-based; conditions: 0.5 h; how it was run: as §1
Mus musculus [24] = test: In vivo biodistribution of compound in small intestine of MDA-MB-435 implanted athymic mice at 30 min post iv injection; assay type: ADME, organism-based; conditions: 0.5 h; how it was run: as §1
[25] = In vivo biodistribution ratio in tumor to that of blood (T/B ratio) in MDA-MB-435 implanted athymic mice; assay type: functional
How it was run: (§2)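 Athymic mice 8 weeks after MDA-MB-435 xenograft implantation received a subpharmacologic iv tail-vein dose of the 11C-labelled tracer under conscious restraint. They were killed by decapitation under halothane at 30 min post injection. Tissues were excised and weighed, and decay-corrected radioactivity was gamma-counted as % id/g. The ratio is tumor %id/g over muscle or blood %id/g, given as mean ± SD of n=3 mice.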

[26] = In vivo biodistribution ratio in tumor to that of muscle (T/M ratio) in MDA-MB-435 implanted athymic mice; assay type: functional, Muscle tissue; how it was run: as §2

Question: What does the source list for `[11CH3]Oc1ccc(NS(=O)(=O)c2c(F)c(F)c(F)c(F)c2F)cc1F`?
Answer: Injected dose/g (Mus musculus [1]): 1.68%; Kp [2]: 0.94; Ratio (Mus musculus [3]): 0.89; Injected dose/g (Mus musculus [4]): 17.62%; Injected dose/g (Mus musculus [5]): 6.79%; Injected dose/g (Mus musculus [6]): 14.92%; Injected dose/g (Mus musculus [7]): 4.95%; Injected dose/g (Mus musculus [8]): 0.35%; Injected dose/g (Mus musculus [9]): 1.31%; Injected dose/g (Mus musculus [10]): 1.75%; Injected dose/g (Mus musculus [11]): 1.53%; Injected dose/g (Mus musculus [12]): 1.03%; Injected dose/g (Mus musculus [13]): 1.75%; Injected dose/g (Mus musculus [14]): 8.54%; Injected dose/g (Mus musculus [15]): 3.34%; Injected dose/g (Mus musculus [16]): 9.2%; Injected dose/g (Mus musculus [17]): 1.7%; Injected dose/g (Mus musculus [18]): 1.99%; Injected dose/g (Mus musculus [19]): 5.16%; Injected dose/g (Mus musculus [20]): 2.01%; Injected dose/g (Mus musculus [21]): 2.95%; Injected dose/g (Mus musculus [22]): 1.51%; Injected dose/g (Mus musculus [23]): 1.92%; Injected dose/g (Mus musculus [24]): 6.19%; Ratio [25]: 5.63; Ratio [26]: 1.01
